One block for each compound: values may come before it. The source made the active and inactive calls. No cut-off for these calls is given here.
What was measured:
[1] = Growth inhibition of human H3255 cells assessed as ATP level after 96 hrs by CellTiter-Glo assay; assay type: functional; conditions: NCI-H3255, 96 h
Method in brief: (§1)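 NSCLC lines maintained as in earlier work and authenticated by mutational analysis and SNP arrays. Cells were plated in 384-well format and allowed 24 h before compound addition as 10 threefold serial dilutions (DMSO stocks). After 96 h, viability was read as cellular ATP by CellTiter-Glo. GI50 was fitted with an R package.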

[2] = Growth inhibition of human NCI-H1819 cells assessed as ATP level after 96 hrs by CellTiter-Glo assay; assay type: functional; conditions: NCI-H1819, 96 h
Method in brief: (§2)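 NSCLC lines maintained as previously described, authenticated by mutational analysis and SNP arrays. Cells seeded and incubated 24 h, then given compound (DMSO stocks) as 10 threefold serial dilutions. Viability read after 96 h as cellular ATP content (CellTiter-Glo). GI50 derived by curve fitting of half-maximal inhibition.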

[3] = Growth inhibition of human H820 cells assessed as ATP level after 96 hrs by CellTiter-Glo assay; assay type: functional; conditions: NCI-H820, 96 h; method in brief: as §1
[4] = Growth inhibition of human NCI-H2110 cells assessed as ATP level after 96 hrs by CellTiter-Glo assay; assay type: functional; conditions: NCI-H2110, 96 h
[5] = Growth inhibition of human HCC4006 cells assessed as ATP level after 96 hrs by CellTiter-Glo assay; assay type: functional; conditions: HCC4006, 96 h; method in brief: as §1
EKVX = experiment: Growth inhibition of human EKVX cells assessed as ATP level after 96 hrs by CellTiter-Glo assay; assay type: functional; method in brief: as §1
[6] = Growth inhibition of human HCC193 cells assessed as ATP level after 96 hrs by CellTiter-Glo assay; assay type: functional; conditions: HCC193, 96 h; method in brief: as §1
NCI-H1650 = experiment: Growth inhibition of human NCI-H1650 cells assessed as ATP level after 96 hrs by CellTiter-Glo assay; assay type: functional; conditions: NCI-H1650, 96 h; method in brief: as §1
A-427 = experiment: Growth inhibition of human A427 cells assessed as ATP level after 96 hrs by CellTiter-Glo assay; assay type: functional; conditions: A-427, 96 h; method in brief: as §1
[7] = Growth inhibition of human HCC461 cells assessed as ATP level after 96 hrs by CellTiter-Glo assay; assay type: functional; conditions: HCC461, 96 h; method in brief: as §1
[8] = Growth inhibition of human NCI-H3122 cells assessed as ATP level after 96 hrs by CellTiter-Glo assay; assay type: functional; conditions: NCI-H3122, 96 h
SK-LU-1 = experiment: Growth inhibition of human SKLU1 cells assessed as ATP level after 96 hrs by CellTiter-Glo assay; assay type: functional; conditions: SK-LU-1, 96 h
[9] = Growth inhibition of human HCC1833 cells assessed as ATP level after 96 hrs by CellTiter-Glo assay; assay type: functional; method in brief: as §1
NCI-H2087 = experiment: Growth inhibition of human NCI-H2087 cells assessed as ATP level after 96 hrs by CellTiter-Glo assay; assay type: functional; conditions: NCI-H2087, 96 h
NCI-H522 = experiment: Growth inhibition of human NCI-H522 cells assessed as ATP level after 96 hrs by CellTiter-Glo assay; assay type: functional; conditions: NCI-H522, 96 h
[10] = Growth inhibition of human HCC1195 cells assessed as ATP level after 96 hrs by CellTiter-Glo assay; assay type: functional; method in brief: as §1
NCI-H1838 = experiment: Growth inhibition of human NCI-H1838 cells assessed as ATP level after 96 hrs by CellTiter-Glo assay; assay type: functional; conditions: NCI-H1838, 96 h; method in brief: as §2
DV-90 = experiment: Growth inhibition of human DV90 cells assessed as ATP level after 96 hrs by CellTiter-Glo assay; assay type: functional; conditions: DV-90, 96 h; method in brief: as §1
[11] = Growth inhibition of human HCC1359 cells assessed as ATP level after 96 hrs by CellTiter-Glo assay; assay type: functional; method in brief: as §1
NCI-H2122 = experiment: Growth inhibition of human NCI-H2122 cells assessed as ATP level after 96 hrs by CellTiter-Glo assay; assay type: functional; conditions: NCI-H2122, 96 h
[12] = Growth inhibition of human H441 cells assessed as ATP level after 96 hrs by CellTiter-Glo assay; assay type: functional; conditions: NCI-H441, 96 h; method in brief: as §1
[13] = Growth inhibition of human HCC15 cells assessed as ATP level after 96 hrs by CellTiter-Glo assay; assay type: functional; conditions: HCC15, 96 h; method in brief: as §1
LCLC-97TM1 = experiment: Growth inhibition of human LCLC97TM1 cells assessed as ATP level after 96 hrs by CellTiter-Glo assay; assay type: functional; conditions: LCLC-97TM1, 96 h; method in brief: as §1
Calu-1 = experiment: Growth inhibition of human Calu1 cells assessed as ATP level after 96 hrs by CellTiter-Glo assay; assay type: functional; conditions: Calu-1, 96 h; method in brief: as §1
NCI-H2228 = experiment: Growth inhibition of human NCI-H2228 cells assessed as ATP level after 96 hrs by CellTiter-Glo assay; assay type: functional; conditions: NCI-H2228, 96 h
[14] = Growth inhibition of human HCC364 cells assessed as ATP level after 96 hrs by CellTiter-Glo assay; assay type: functional; conditions: HCC364, 96 h; method in brief: as §1
NCI-H2347 = experiment: Growth inhibition of human NCI-H2347 cells assessed as ATP level after 96 hrs by CellTiter-Glo assay; assay type: functional; conditions: NCI-H2347, 96 h
[15] = Growth inhibition of human HCC2450 cells assessed as ATP level after 96 hrs by CellTiter-Glo assay; assay type: functional; method in brief: as §1
[16] = Growth inhibition of human NCI-H2882 cells assessed as ATP level after 96 hrs by CellTiter-Glo assay; assay type: functional; conditions: NCI-H2882, 96 h
NCI-H28 = experiment: Growth inhibition of human NCI-H28 cells assessed as ATP level after 96 hrs by CellTiter-Glo assay; assay type: functional; conditions: NCI-H28, 96 h
NCI-H1792 = experiment: Growth inhibition of human NCI-H1792 cells assessed as ATP level after 96 hrs by CellTiter-Glo assay; assay type: functional; conditions: NCI-H1792, 96 h; method in brief: as §2
NCI-H1666 = experiment: Growth inhibition of human NCI-H1666 cells assessed as ATP level after 96 hrs by CellTiter-Glo assay; assay type: functional; conditions: NCI-H1666, 96 h; method in brief: as §1
[17] = Growth inhibition of human H23 cells assessed as ATP level after 96 hrs by CellTiter-Glo assay; assay type: functional; conditions: NCI-H23, 96 h; method in brief: as §1
NCI-H1395 = experiment: Growth inhibition of human NCI-H1395 cells assessed as ATP level after 96 hrs by CellTiter-Glo assay; assay type: functional; conditions: NCI-H1395, 96 h; method in brief: as §1
A549 = experiment: Growth inhibition of human A549 cells assessed as ATP level after 96 hrs by CellTiter-Glo assay; assay type: functional; conditions: A549, 96 h; method in brief: as §1
[18] = molecular target: Myosin light chain kinase, smooth muscle (Homo sapiens, UniProt Q15746); experiment: Competitive inhibition of MLCK by Lineweaver-Burk plot analysis
Sequence of Myosin light chain kinase, smooth muscle (Q15746 whole entry): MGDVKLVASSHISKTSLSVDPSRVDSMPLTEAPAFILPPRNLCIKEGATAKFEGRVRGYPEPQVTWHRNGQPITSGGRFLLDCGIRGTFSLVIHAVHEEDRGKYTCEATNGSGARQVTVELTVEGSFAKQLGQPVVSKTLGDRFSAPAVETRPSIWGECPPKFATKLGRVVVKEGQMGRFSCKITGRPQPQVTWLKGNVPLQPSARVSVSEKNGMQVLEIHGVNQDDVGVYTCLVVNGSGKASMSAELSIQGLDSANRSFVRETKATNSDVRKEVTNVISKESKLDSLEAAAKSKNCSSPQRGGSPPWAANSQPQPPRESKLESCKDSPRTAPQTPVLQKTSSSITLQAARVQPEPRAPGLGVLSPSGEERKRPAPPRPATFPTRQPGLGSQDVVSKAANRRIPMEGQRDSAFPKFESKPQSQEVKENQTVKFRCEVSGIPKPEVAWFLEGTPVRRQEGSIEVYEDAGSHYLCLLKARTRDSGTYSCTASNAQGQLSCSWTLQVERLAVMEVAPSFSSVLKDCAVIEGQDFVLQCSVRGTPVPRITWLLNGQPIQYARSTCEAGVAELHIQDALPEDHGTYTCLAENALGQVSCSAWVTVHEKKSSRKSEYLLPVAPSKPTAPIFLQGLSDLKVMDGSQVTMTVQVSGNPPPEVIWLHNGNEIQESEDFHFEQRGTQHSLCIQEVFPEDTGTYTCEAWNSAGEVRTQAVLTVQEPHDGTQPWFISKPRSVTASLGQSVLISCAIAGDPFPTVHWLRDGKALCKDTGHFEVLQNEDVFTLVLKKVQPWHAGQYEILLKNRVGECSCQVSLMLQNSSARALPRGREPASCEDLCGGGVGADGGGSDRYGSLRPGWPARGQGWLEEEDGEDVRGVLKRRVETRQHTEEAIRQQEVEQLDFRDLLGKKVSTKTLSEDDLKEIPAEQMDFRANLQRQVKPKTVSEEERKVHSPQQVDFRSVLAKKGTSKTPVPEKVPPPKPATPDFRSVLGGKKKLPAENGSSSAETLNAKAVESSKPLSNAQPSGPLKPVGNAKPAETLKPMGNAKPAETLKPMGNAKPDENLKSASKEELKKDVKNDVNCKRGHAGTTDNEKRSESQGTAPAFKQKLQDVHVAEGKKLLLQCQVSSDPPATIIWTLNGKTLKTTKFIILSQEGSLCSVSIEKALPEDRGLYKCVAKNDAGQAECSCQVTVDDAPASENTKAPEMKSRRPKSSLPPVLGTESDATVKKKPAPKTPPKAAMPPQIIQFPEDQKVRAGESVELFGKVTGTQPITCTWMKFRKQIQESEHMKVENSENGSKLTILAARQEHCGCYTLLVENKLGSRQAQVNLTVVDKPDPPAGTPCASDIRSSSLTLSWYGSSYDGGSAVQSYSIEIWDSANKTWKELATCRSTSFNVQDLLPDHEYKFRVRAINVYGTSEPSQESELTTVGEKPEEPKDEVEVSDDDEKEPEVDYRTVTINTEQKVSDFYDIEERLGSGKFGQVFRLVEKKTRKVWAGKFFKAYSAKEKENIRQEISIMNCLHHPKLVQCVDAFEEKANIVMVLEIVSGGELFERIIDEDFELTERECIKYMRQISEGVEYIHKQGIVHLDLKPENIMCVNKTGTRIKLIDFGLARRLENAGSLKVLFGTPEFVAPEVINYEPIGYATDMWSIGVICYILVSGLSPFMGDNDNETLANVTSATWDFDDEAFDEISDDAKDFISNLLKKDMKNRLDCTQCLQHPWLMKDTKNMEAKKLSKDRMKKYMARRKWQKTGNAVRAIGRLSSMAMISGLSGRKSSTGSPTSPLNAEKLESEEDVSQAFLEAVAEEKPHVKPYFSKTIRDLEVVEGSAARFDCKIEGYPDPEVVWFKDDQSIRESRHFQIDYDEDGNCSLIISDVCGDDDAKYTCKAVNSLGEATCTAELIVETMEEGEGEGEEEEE
Method in brief: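 Double-reciprocal (1/V vs 1/[ATP]) kinetics using the HTRF phosphorylation read-out with Ca2+/calmodulin. Conditions: 375 nM STK1 peptide substrate, ATP at 80, 110 and 140 µM, inhibitor at 0, 1, 5 and 10 µM. Reaction velocities plotted to determine the mode of inhibition.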

GI50 (NCI-H1650): 15.7 µM
GI50 (SK-LU-1): 16.6 µM
GI50 (NCI-H2087): 17 µM
GI50 (NCI-H522): 17.2 µM
GI50 (NCI-H1838): 18.2 µM
GI50 (NCI-H2122): 18.8 µM
GI50 (Calu-1): 19.7 µM
GI50 (NCI-H2228): 21.9 µM
GI50 (NCI-H2347): 22.9 µM
GI50 (NCI-H28): 24.8 µM
GI50 (NCI-H1792): 26.3 µM
GI50 (NCI-H1666): 28.8 µM
GI50 (NCI-H1395): 31.3 µM
GI50 (A549): 40 µM
Compound: CN(C)C/C=C/C(=O)Nc1ccc2c(C#N)cnc(Nc3cccc(Br)c3)c2c1
GI50 [1]: 4.32 µM
GI50 [2]: 7.59 µM
GI50 [3]: 12.9 µM
GI50 [4]: 13.2 µM
GI50 [5]: 13.3 µM
GI50 (EKVX): 14.5 µM
GI50 [6]: 15.3 µM
GI50 (A-427): 15.8 µM
GI50 [7]: 16 µM
GI50 [8]: 16.6 µM
GI50 [9]: 16.8 µM
GI50 [10]: 17.6 µM
GI50 (DV-90): 18.4 µM
GI50 [11]: 18.6 µM
GI50 [12]: 19.1 µM
GI50 [13]: 19.3 µM
GI50 (LCLC-97TM1): 19.5 µM
GI50 [14]: 21.9 µM
GI50 [15]: 22.9 µM
GI50 [16]: 23.7 µM
GI50 [17]: 29.9 µM

inhibition [18]: Active
Compound: CN1CCN(CCC(=O)Nc2ccc3c(C#N)cnc(Nc4cccc(Br)c4)c3c2)CC1
